The values that follow come from publication PMC8099043 (Pharmacology Research & Perspectives, 2021).

Read-outs that look alike come from different tables or passages of the source.

Series [1] relates to rivaroxaban metabolism in rat liver microsomes (RLMs). Kind of series: Inhibition of rivaroxaban metabolism by naringenin in rat liver microsomes. It counts as in vitro ADME, Sprague–Dawley rat. Conditions: RLMs, Lineweaver-Burk plot. The essentials:
(§1)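 Flavonoid test compound and substrate were incubated with rat liver microsomes (1 mg/ml) in 100 mM potassium phosphate, pH 7.4. After 5 min preincubation at 37 °C, 1 mM NADPH (final) started the reaction, which ran 30 min. It was quenched with acetonitrile plus diazepam IS, centrifuged and analysed by UPLC‑MS/MS. IC50 used 10 μM substrate with test compound at 1–100 μM.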

The test system of series [2] is rivaroxaban metabolism in rat liver microsomes. The description is as above. In kind it is in vitro ADME, Sprague–Dawley rat. Conditions: Sprague-Dawley, rat, rat liver microsomes, pH 7.4, probe rivaroxaban (10 μM). The essentials:
as §1
For orientation: Liver microsomes are a subcellular fraction often used to study metabolism.

The format of series [3] is in vivo, Sprague–Dawley rat.
The conditions of series [4]: with ticagrelor, rats; cited from earlier work.
The subject of series [5] is rat liver microsomes (RLMs). Kind of series: Michaelis–Menten kinetics of rivaroxaban metabolism in RLMs. In kind it is in vitro ADME, Sprague–Dawley rat. The method in brief:
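Rat liver microsomes (1 mg/ml, 100 mM potassium phosphate, pH 7.4) were incubated with substrate over nine levels spanning 1–200 μM. Preincubation was 5 min at 37 °C, then 1 mM NADPH (final) started a 30 min reaction. It was stopped with acetonitrile plus diazepam IS, centrifuged, and the supernatant was run on UPLC‑MS/MS (positive ESI, MRM). Km came from a Michaelis–Menten fit; mean ± SD, n = 3.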

The conditions of series [6]: cited from earlier work.
For series [7] the following is noted: pre-treatment of rats with naringenin for 2 weeks vs control; cited from earlier work.
The mark [8] stands for this setting: Control group: rivaroxaban 10 mg/kg oral gavage only, rats, n = 6.
Setting [9] is: pretreatment of rat with naringenin for 14 days.
The mark [10] stands for this setting: 10 mg rivaroxaban in combination with 200 mg ketoconazole once daily.
Setting [11] is: co-administration with rifampicin.
[12] abbreviates: single-dose rivaroxaban co-administrated with ritonavir.

On to `O=C1C[C@@H](c2ccc(O)cc2)Oc2cc(O)cc(O)c21` [naringenin], for which, in series [1], the inhibition type result is recorded as “mixed inhibition”. Moreover, the affinity in series [1] (rivaroxaban 5-40 μM, naringenin 0-80 μM) corresponds to a Ki of 54.9 µM. Besides, in series [2], the IC50 (as a rule, the concentration that gives 50% inhibition) at 30 min was determined as 38.9 µM.

In the case of `O=C(NC[C@H]1CN(c2ccc(N3CCOCC3=O)cc2)C(=O)O1)c1ccc(Cl)s1` [rivaroxaban], the “AUC(0–t)” value in series [3] (Control group: rivaroxaban 10 mg/kg oral gavage only, rats (abstract)) came to 2406.28 ± 519.69 µg/h/L. Moreover, in series [3] (setting [8]), the “AUC(0–t)” value worked out at 2406.28 ± 519.69 µg/h/L and the “AUC(0–∞)” value was 2438.52 ± 529.29 ng/mL/h. In addition, the “AUC(0–t)” value in series [3] (Experimental group: naringenin 10 mg/kg/day for 2 weeks, then rivaroxaban 10 mg/kg oral, rats (abstract)) was determined as 4005.04 ± 1172.76 µg/h/L. For the same molecule, the Tmax (in general, the time at which the peak concentration occurs) in series [3] (male, Sprague-Dawley, rat, plasma, po, 10 mg/kg) was 3.4 ± 0.548 h. Further, in series [3] (setting [9]), the “increase of AUC of rivaroxaban, experimental group vs control” value stood at 1.7 times and the “increase of Cmax of rivaroxaban, experimental group vs control” value was determined as 1.6 times. Besides, in series [4], the “increase of AUC of rivaroxaban” value is “more than twice” and the “increase of Cmax of rivaroxaban” value is recorded as “more than twice”. Further, the Michaelis constant (Km) (as a rule, the concentration of substrate that gives half-maximal velocity) in series [5] (read-out: Km of rivaroxaban metabolism, rivaroxaban 1-200 μM) was 18.4 µM. For the same molecule, the “Vmax of rivaroxaban metabolism” value in series [5] (rivaroxaban 1-200 μM) amounted to 4.35 pmol/min/mg. Also, in series [6] (setting [10]), the “increase of AUC of rivaroxaban” value is given as 82%, the “increase of Cmax of rivaroxaban” value is recorded as 53% and the “reduction of body clearance rate of rivaroxaban” value is recorded as 45%. In addition, in series [6] (setting [11]), the “decrease of AUC of rivaroxaban” value is recorded as 50% and the “decrease of Cmax of rivaroxaban” value is listed as 22%. In addition, in series [6] (setting [12]), the “increase of AUC of rivaroxaban” value is recorded as 150% and the “increase of Cmax of rivaroxaban” value is listed as 60%.

On to `C[C@@H]1CCN(C(=O)CC#N)C[C@@H]1N(C)c1ncnc2[nH]ccc12` [tofacitinib], for which the “increase of AUC of tofacitinib” value in series [7] was 1.76 fold.
